Most compounds without a hit are left out; they make up all but 3.1% or so of the library.
LEDGF integ inh – blocks HIV-1 LEDGF/p75-dependent DNA integration; TR-FRET IN-LEDGF/p75 DNA integration, Eu/Cy5; inhibition, % at 3.7 µM; 370,000 tested, 0.64% active;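 active = inhibition above the screen-wide mean plus 3 SD, cut at about 13% in these data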;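 note: signal is the Cy5 over europium emission ratio at 671 and 618 nm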
CSN inh – blocks human CSN-mediated cullin deneddylation. Q92905. Purified CSN, SCF-Nedd8-OG deneddylation, fluorescence polarization. inhibition, % at 12.5 µM. 360,000 tested, 0.38% active. AID 651999;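 active = pattern-corrected inhibition above about 35%, with an unprinted fluorescence ratio check between 0.5 and 1.5, limit read from the data, passing the limit was not always enough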
Target sequence (Q92905 whole entry, looked up, one chain of several): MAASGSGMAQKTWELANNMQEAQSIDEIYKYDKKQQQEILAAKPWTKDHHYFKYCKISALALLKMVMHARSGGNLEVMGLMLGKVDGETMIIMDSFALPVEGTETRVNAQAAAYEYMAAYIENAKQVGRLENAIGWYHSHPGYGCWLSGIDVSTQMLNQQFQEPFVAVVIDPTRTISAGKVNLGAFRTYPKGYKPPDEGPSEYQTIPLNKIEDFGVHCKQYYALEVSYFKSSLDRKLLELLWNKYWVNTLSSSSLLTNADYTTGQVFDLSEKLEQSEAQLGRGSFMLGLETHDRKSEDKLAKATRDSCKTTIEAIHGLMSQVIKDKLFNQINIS
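Schedule: reaction 90 min, room temperature / Assay system: HEK293T-derived human Csn5 enzyme / Input: Csn5 at 0.24 nM final / Measure: inhibition of Csn5 cleavage, % / Control set: substrate-only high control, full reaction low control / Technique: fluorescence polarization of the substrate / Buffer or medium: Tris/NaCl/DTT buffer, pH 7.5 / Reagent: SCFSkp2-Nedd8OG substrate at 10 nM final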
UHRF1 MBD2 ctr – blocks human UHRF1 binding to methylated DNA; Q96T88; UHRF1 binding to methylated oligo, TR-FRET; inhibition, % at 4.4 µM; 370,000 tested, 0.75% active; in the data active = inhibition above about 21%;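 note: UHRF1 SRA domain binding a hemimethylated CpG hairpin DNA probe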
ATG4B inh – blocks human ATG4B protease cleavage of LC3 substrate | Q9Y4P1 | ATG4B cleavage of LC3-PLA2, NBD-HPC fluorescence, 1 h | inhibition, % at 8.33 µM | 340,000 tested, 0.51% active | AID 504462; in the data active = inhibition above about 40%
Target sequence (Q9Y4P1 whole entry, looked up): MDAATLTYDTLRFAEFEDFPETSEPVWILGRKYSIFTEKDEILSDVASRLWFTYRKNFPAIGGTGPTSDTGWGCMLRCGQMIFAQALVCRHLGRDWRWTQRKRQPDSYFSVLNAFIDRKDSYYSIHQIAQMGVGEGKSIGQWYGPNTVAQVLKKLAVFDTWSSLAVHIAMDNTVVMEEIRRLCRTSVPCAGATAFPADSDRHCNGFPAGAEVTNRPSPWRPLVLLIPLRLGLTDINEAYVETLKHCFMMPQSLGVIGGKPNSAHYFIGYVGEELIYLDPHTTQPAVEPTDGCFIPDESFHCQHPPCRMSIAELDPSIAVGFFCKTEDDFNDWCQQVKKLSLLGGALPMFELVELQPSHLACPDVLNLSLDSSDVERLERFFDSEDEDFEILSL
rCAG binder – r(CAG) repeat RNA binding; TO-PRO-1 dye displacement fluorescence; AID 651821; inhibition, % at 3 µM; 370,000 tested, 1.3% active;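 active = inhibition above the plate cutoff, the mean of all test compounds on that plate plus 3 SD, cut at about 35% in these data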;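 note: higher means more dye released from RNA so lower well fluorescence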
MBD2 DNA inh – MBD2-methylated oligo binding inhibition; Q9UBB5; TR-FRET, MBD2 binding to methylated oligonucleotide; inhibition, % at 4.4 µM; 370,000 tested, 0.31% active; AID 686964; in the data active = inhibition above about 13%
ATG4B conf – ATG4B (human) inhibition, single-dose confirmed | AID 504757 | ATG4B protease fluorescent substrate cleavage assay | shares compounds with ATG4B inh | 320 tested, 92% active | inhibition, % at 8.33 µM; in the data active = inhibition above about 39%
PLA2 ctr – counter-screen for ATG4B inhibitors: human phospholipase A2 | shares compounds with ATG4B inh | purified PLA2, NBD-C6-HPC fluorescence, 45 min | inhibition, % at 8.33 µM | 1,600 tested, 66% active | AID 588402; in the data active = inhibition above about 50%
rCAG binder conf – r(CAG) RNA repeat binding, confirmation; AID 652065; inhibition, % at 3 µM; shares compounds with rCAG binder; 4,300 tested, 70% active; TO-PRO-1 dye displacement fluorescence;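 active = inhibition above a per-plate cutoff, the mean inhibition of sample wells plus 3 SD, cut at about 35% in these data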;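 note: loss of TO-PRO-1 fluorescence as compound displaces dye from 1x1 AA loop RNA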
DNA CAG counter – disrupts DNA CAG TO-PRO-1 complex, flagging rCAG hits. shares compounds with rCAG binder. d(CAG) DNA oligo TO-PRO-1 dye displacement, fluorescence. inhibition, % at 3 µM. 4,300 tested, 94% active. AID 652068;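 active = inhibition above its plate's cutoff, the mean test-well inhibition plus 3 SD, cut at about 4.8% in these data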;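 note: hits displace the dye from DNA and so lower well fluorescence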
CSN deneddyl val – validation of inhibitors of human CSN-mediated cullin deneddylation | AID 720654 | Csn5 deneddylation of SCF-Nedd8OG, fluorescence polarization, 90 min | inhibition, % at 16.6 µM | 540 tested, 62% active | shares compounds with CSN inh; in the data active = inhibition above about 50%
MMP2 cntr CSN – blocks human MMP-2 in a CSN deneddylation counter-screen | AID 720655 | recombinant MMP-2, FRET substrate fluorescence, 60 min | shares compounds with CSN inh | inhibition, % at 16.6 µM | 540 tested, 33% active;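 active = corrected plate-normalized z-score of 5 or more, or -5 or less, or inhibition of 15% or more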
Thrombin cntr – counter-screen for CSN deneddylation inhibitors: bovine thrombin inhibition. 540 tested, 49% active. inhibition, % at 16.6 µM. AID 720656. shares compounds with CSN inh. bovine thrombin cleavage of Ub4-pepOG, fluorescence polarization;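 active = inhibition at or above a set limit, with a fluorescence interference ratio between 0.5 and a set maximum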
UHRF1 ctr MBD2 – inhibits human UHRF1 binding to methylated oligonucleotide, MBD2 counter-screen | 1,000 tested, 25% active | inhibition, % at 4.4 µM | shares compounds with MBD2 DNA inh | TR-FRET; in the data active = inhibition above about 21%;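 note: UHRF1 SRA domain binding a labeled hemimethylated CpG hairpin DNA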
MBD2 DBD conf – MBD2-DBD methyl-DNA binding inhibition, TR-FRET confirmation | shares compounds with MBD2 DNA inh | TR-FRET MBD2-DBD binding to methylated oligonucleotide | inhibition, % at 4.4 µM | 1,000 tested, 26% active
IN multimer up – HIV-1 integrase multimerization activation, counter-screen. TR-FRET HIV-1 integrase multimerization, biochemical. shares compounds with LEDGF integ inh. activation, % at 7.7 µM. 2,000 tested, 17% active. AID 1053131; in the data active = activation above about 8.9%
TR-FRET interf – counter-screen for LEDGF/p75 integration inhibitors: TR-FRET optical interference. shares compounds with LEDGF integ inh. TR-FRET optical interference counterscreen, HIV-1 IN multimerization. inhibition, % at 7.7 µM. 2,000 tested, under 10 active. AID 1053135;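 active = inhibition above the mean over all tested compounds plus 3 SD, which no compound reached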
IN-LEDGF confirm – LEDGF/p75-dependent HIV-1 integration inhibition, confirmation. shares compounds with LEDGF integ inh. TR-FRET LEDGF/p75-dependent HIV-1 integration, biochemical. AID 1053136. inhibition, % at 3.7 µM. 2,000 tested, 36% active
A number is an active result; – = inactive; · = no result given; ! = a repeat was not active. Cut-off read from the data, not from the text of the source, unless noted: active = inhibition above about 14%; inactive = the rest.

SMILES	LEDGF integ inh	CSN inh	UHRF1 MBD2 ctr	ATG4B inh	rCAG binder	MBD2 DNA inh	PLA2 ctr	rCAG binder conf	DNA CAG counter	others
O=C(O)COc1ccccc1C=NNc1ccc([N+](=O)[O-])cc1S(=O)(=O)Nc1ccc(Cl)cc1	–	–	–	44	88	–	–	91	69	ATG4B conf=64
Nc1c(C(=O)Nc2ccccc2F)sc2nc(-c3ccco3)ccc12	–	–	–	47	55	–	–	73	35
Cc1cc(/C=N/NC(=O)C(O)(c2ccccc2)c2ccccc2)c(C)n1-c1cccc(C(=O)O)c1	–	41	–	52	41	–	57	58	26	CSN deneddyl val=59;MMP2 cntr CSN=–;Thrombin cntr=–
CCCNC(=S)NNC(=O)c1cc(-c2cccnc2)nc2ccccc12	–	–	–	–	–	–	·	·	·
COc1ccc(NC(=S)NNc2ccc([N+](=O)[O-])cc2S(=O)(=O)Nc2ccc(C)cc2C)cc1	–	–	–	43	39	–	57	81	45
COc1ccc(-n2c(COc3ccc(Cl)cc3)nnc2SCC(=O)Nc2ccc3c(c2)OCO3)cc1	–	·	–	·	–	–	·	·	·
O=C(Nc1ccc(F)cc1)OCCN1C(=O)CCC12CCC(c1ccc(Cl)cc1)CC2 (stereo unspecified)	–	·	–	·	–	–	·	·	·
Cc1ccc(-n2cccc2/C=C2\C(=N)N3N=C(c4ccco4)SC3=NC2=O)cc1	–	61	–	78	–	–	62	·	·	CSN deneddyl val=–;MMP2 cntr CSN=19;Thrombin cntr=–
Cc1ccc(NS(=O)(=O)c2cc([N+](=O)[O-])ccc2NNC(=S)Nc2cc(C)ccc2C)c(C)c1	–	–	–	58	50	–	73	84	44
CCOc1cc(/C=C2\C(=O)N(CCc3ccc(OC)c(OC)c3)C(C)=C2C(=O)OC)ccc1O	–	–	–	–	–	–	·	·	·
O=C(O)c1cccc2c(-c3ccccc3)c(-c3ccccc3)[nH]c12	–	–	–	69	77	–	75	66	23
O=C(O)c1cc(N2N=C(C(F)(F)F)/C(=C/C=C/c3ccco3)C2=O)ccc1Cl	82	–	97	96	89	108	78	93	76
O=C1c2ccccc2C(=O)N1c1ncc(Cc2ccc(Cl)cc2)s1	–	–	–	80	42	–	64	–	–
COc1cccc([C@@H]2CC=C(C(=O)O)[C@H](c3ccc(Br)cc3)N2S(=O)(=O)c2ccc(C)cc2)c1	–	–	–	–	–	–	·	·	·
Cn1nc(-c2ccccn2)nc2c(=O)n(C)c(=O)nc1-2	–	57	–	79	–	14	–	·	·	ATG4B conf=–;CSN deneddyl val=–;MMP2 cntr CSN=–;Thrombin cntr=–;UHRF1 ctr MBD2=–;MBD2 DBD conf=–
Cc1ccccc1NC(=O)CSc1nc2[nH]c(=O)cc(O)c2s1	–	–	–	–	–	–	·	·	·
Cc1ccc(O)c(C(=O)c2cnn(C(=O)COc3ccc(Cl)cc3)c2)c1	–	–	–	–	–	–	·	·	·
N#C/C(=N\Nc1cccc([N+](=O)[O-])c1)C(=O)c1ccc(Br)cc1	–	–	–	57	76	–	80	87	52
N=C1C(c2nc3ccccc3s2)=C(O)CN1NC(=O)c1ccccc1[N+](=O)[O-]	–	–	–	–	–	–	·	·	·
CCCn1c(NC(=O)c2ccc(Br)cc2)nc2ccccc21	–	–	–	–	–	–	·	·	·
CCOC(=O)[C@@]12CCC3=C1N(CCC3)C(=O)[C@H](CC(=O)NCC13CC4CC(CC(C4)C1)C3)C2	–	·	–	·	–	–	·	·	·
CC1(C(=O)NS(=O)(=O)c2ccc(Cl)s2)CCN1C(=O)CCc1ccccc1 (stereo unspecified)	–	–	–	·	–	–	·	·	·
CCCc1nc2c(=O)n(C)c(=O)nc-2n(C)n1	–	76	–	77	–	22	–	·	·	ATG4B conf=–;CSN deneddyl val=–;MMP2 cntr CSN=–;Thrombin cntr=–
CCN1/C(=C/C(C)=C/c2sc3ccccc3[n+]2CC)Sc2ccccc21	–	77	–	52	–	–	–	·	·	ATG4B conf=49;CSN deneddyl val=–;MMP2 cntr CSN=50!;Thrombin cntr=113
Cc1ccc(/C=C2\CCOC2=O)cc1	–	–	–	–	–	–	·	·	·
COC(=O)Cn1c(=O)c2c(n(Cc3ccccc3)c1=O)N/C(=C/c1ccc(Br)cc1)C2=O	–	–	–	54	62	–	61	75	40
O=C1CCC(C(=O)OCc2cc(Cl)ccc2OC(F)F)N1 (stereo unspecified)	–	–	–	–	–	–	·	·	·
COc1cc(/C=C/C(=O)O)cc(S(=O)(=O)Nc2cc(Cl)c(Cl)cc2Cl)c1OC	–	–	–	41	65	–	–	37	7.4	ATG4B conf=52
O=C1/C(=C/C=C/c2ccco2)SC(=S)N1NS(=O)(=O)c1ccccc1	71	–	97	78	89	69	–	87	61	ATG4B conf=41;UHRF1 ctr MBD2=88;MBD2 DBD conf=51;IN multimer up=20;TR-FRET interf=–;IN-LEDGF confirm=76
